Results on 99 molecules are retold here after ChEMBL document CHEMBL4513216, “Probing the Open Global Health Chemical Diversity Library for Multistage-Active Starting Points for Next-Generation Antimalarials” (ACS Infect Dis, 2020).

The nature of the data set: Toxicity liver stage against HepG2, at 10uM. The format is cell-based. Also noted: test concentration 10 uM, cell line HepG2-A16-CD81EGFP. Conditions: human, HepG2-A16-CD81EGFP cells; read-out: INHIBITION
The method in brief:
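Uninfected HepG2-A16-CD81EGFP cells, 3 × 10^3 per well, 1536-well, plated on prespotted compound at 10 μM final, parasite-free screening media added to match infected plates; puromycin 10 μM positive, DMSO 0.5% negative; run in parallel with 48 h PbLuc assay at 37 °C, 5% CO2; viability by CellTiter-Glo luminescence, normalized to controls.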
`COc1ccc(CC(C)Nc2cccc(F)c2)cc1` (centres undefined): the cytotoxicity at 10 µM is 5.82%.

For the molecule `O=c1c2ccccc2nc2n1C(CSc1ccc(F)cc1)CN2` (centres undefined), the cytotoxicity at 10 µM is 11.2%.

`CN(C)c1nc(N)nc(CN2CCCC2c2ccsc2)n1` (centres undefined): the cytotoxicity at 10 µM was -19.6%.

Consider `CNCc1cn(C[C@H]2CC3CCN2C[C@@H]3C(=O)Nc2ccccc2)nn1` (some centres undefined), for which the cytotoxicity at 10 µM was -0.288%.

Regarding `COCCNc1c(-c2ccc(C)cc2)c(=O)c1=O`, the cytotoxicity at 10 µM was -5.15%.

`CCC(CC)NC(=O)c1cccnc1N1CCCC1c1ccccn1` (centres undefined): the cytotoxicity at 10 µM came out at 10.3%.

Consider `CC(=O)N1N=C(c2cccs2)OC1C(=O)NCCc1cccc(Cl)c1` (centres undefined), for which the cytotoxicity at 10 µM was -1.66%.

On to `O=C1CN(C(=O)c2cccc(C(F)(F)F)c2)CC(O)CN1CC1CC1` (centres undefined), for which the cytotoxicity at 10 µM is -4.65%.

As to `O=C1CC(c2ccc(O)cc2)c2c(c(C(=O)O)cn2-c2ccccc2)N1` (centres undefined), the cytotoxicity at 10 µM was -4.99%.

`CC(C)CNC(=O)c1cn(C)c(=O)c2ccccc12`: the cytotoxicity at 10 µM was found to be 1.28%.

In the case of `O=C(Cc1noc(C(=O)NCCO)n1)Nc1cccc(C(F)(F)F)c1`, the cytotoxicity at 10 µM stood at 8.9%.

For `Cn1cccc1C(O)CNC(=O)c1cccc(Cl)c1` (centres undefined), the cytotoxicity at 10 µM was -1.94%.

Consider `Cc1ccsc1C(O)CNC(=O)Cc1ccc(S(=O)(=O)C(C)C)cc1` (centres undefined), for which the cytotoxicity at 10 µM was -1.21%.

For `Cc1ccc(F)cc1S(=O)(=O)Nc1cnc(N2CCCC2)nc1`, the cytotoxicity at 10 µM amounted to 3.91%.

For the molecule `CCCC(=O)N1CCC2(CC1)CN(Cc1cccc(C)n1)C(=O)CO2`, the cytotoxicity at 10 µM is -5.05%.

`Cc1nc(CN2CCC3(CCN(Cc4cnn(C)c4)C3)C2=O)cs1` (centres undefined): the cytotoxicity at 10 µM turned out to be 6.81%.

On to `COCCn1c2c(ccc1=O)CCN(Cc1ccoc1)CC2`, for which the cytotoxicity at 10 µM is -134%.

As for `O=C1CC(c2ccc(O)cc2)c2sc(C(=O)O)c(-c3ccccc3)c2N1` (centres undefined), the cytotoxicity at 10 µM is -0.472%.

Consider `O=C(Nc1ccc(I)cc1C(=O)NCCN1CCOCC1)c1cccs1`, for which the cytotoxicity at 10 µM was -5.09%.

On to `O=C(c1ccoc1)N1CCC2(CC1)C(=O)Nc1ccccc12`, for which the cytotoxicity at 10 µM is -13.6%.

On to `Cc1ccc(N2CC3(CCN(C(=O)c4ccoc4)C3)C2)nn1`, for which the cytotoxicity at 10 µM was -11.6%.

`Cc1cnc(C(=O)N2CCc3ncnc(C)c3CC2)cn1`: the cytotoxicity at 10 µM is -6.51%.

Regarding `CNC(=O)[C@@]12CCCN(c3ncccn3)[C@@H]1CN(C(=O)NC(C)C)C2`, the cytotoxicity at 10 µM worked out at 0.614%.

Regarding `Cc1nc(N2CCN(c3ccccc3)CC2)c2c(n1)c(C)nn2C`, the cytotoxicity at 10 µM came out at 7.8%.

For the molecule `CCn1nc(C)c2nn(CC(=O)NC3CCSCC3)cc21`, the cytotoxicity at 10 µM is -3.57%.

In the case of `Cc1nc(N2CCCCC2)ncc1-c1cc(O)nc(N2CCCCC2)n1`, the cytotoxicity at 10 µM was 11.8%.

Take `O=C(C1CCCCC1)N1CCCC([C@@H]2C[C@H](C(F)F)n3ncnc3N2)C1` (some centres undefined): the cytotoxicity at 10 µM stood at 1.4%.

As for `Cc1ccnc(C2CN(c3ncccn3)C2)n1`, the cytotoxicity at 10 µM stood at 2.55%.

With `Cc1c(-c2cc(C(=O)N3CCc4ncc(Cl)cc4C3)on2)cnn1C`, the cytotoxicity at 10 µM is -3.07%.

Turning to `C[S+]([O-])CCNC(=O)N1CCSC2(CCCCC2)C1` (centres undefined), the cytotoxicity at 10 µM is -0.363%.

With `CC(C)(C)NC(=O)CNc1ccc(Br)cn1`, the cytotoxicity at 10 µM is -2.81%.

`O=S(=O)(CCO)CCc1ccccc1Cl`: the cytotoxicity at 10 µM worked out at 7.21%.

As to `CCC(O)(CNCc1cc[nH]n1)c1ccc(Br)cc1` (centres undefined), the cytotoxicity at 10 µM was determined as 2.69%.

`CN1N=C(c2nc(Cc3cccc(Br)c3)no2)CCC1=O`: the cytotoxicity at 10 µM is -6.09%.

`CC(C)CC(NC(=O)CN(C)c1cnccn1)c1cccs1` (centres undefined): the cytotoxicity at 10 µM amounted to 2.84%.

`CC(C)Cc1noc(CN2CCC(C(=O)NCC3CCCO3)CC2)n1` (centres undefined): the cytotoxicity at 10 µM was 3.13%.

With `Cc1occc1CNc1ncccc1S(N)(=O)=O`, the cytotoxicity at 10 µM is -149%.

Take `Cc1cc(CNS(C)(=O)=O)ccc1N(C)C`: the cytotoxicity at 10 µM is -11.5%.

Turning to `CCc1cnccc1C(=O)Nc1ccc(C(N)=O)nc1`, the cytotoxicity at 10 µM was 5.44%.

As for `COc1ccc(C)nc1NC(=O)CCc1c(C)nn(C)c1C`, the cytotoxicity at 10 µM was 0.918%.

With `Cc1cc(N2CCCCC2)c(C#N)c(C)n1`, the cytotoxicity at 10 µM was -6.16%.

On to `Cc1csc(-c2cccc(NC(=O)NCC(C)(C)C(N)=O)c2)n1`, for which the cytotoxicity at 10 µM is -4.25%.

Consider `COC(=O)C1CN(Cc2nc(-c3ccccc3)cs2)C[C@@H](C)O1` (some centres undefined), for which the cytotoxicity at 10 µM was -0.227%.

For the molecule `CCN1CCCC1CNC(=O)CCc1cccs1` (centres undefined), the cytotoxicity at 10 µM is -9.09%.

In the case of `CNC(=O)C(NC(=O)c1c(C)noc1C)c1ccc(F)c(F)c1` (centres undefined), the cytotoxicity at 10 µM is -18.3%.

Take `O=C(NCCCn1cccn1)N1CCCC1c1cccs1` (centres undefined): the cytotoxicity at 10 µM was -2.39%.

Take `Cc1cc(C)cc(CNCCS(=O)(=O)N2CCOCC2)c1`: the cytotoxicity at 10 µM stood at 1.05%.

For `CCc1ncc2c(n1)CN(Cc1cnc(C)cn1)CC2`, the cytotoxicity at 10 µM was -7.51%.

Consider `CCCN1CCCN(c2ncccc2C(=O)N2CCCCC2)CC1`, for which the cytotoxicity at 10 µM came out at 0.503%.

Consider `NC(=O)C1CCN(CCc2ccc(NCc3cccnc3)cc2)CC1`, for which the cytotoxicity at 10 µM is 8.02%.

With `CC(C)c1cccc(CSc2nnc(Cn3cncn3)o2)n1`, the cytotoxicity at 10 µM was determined as 13%.

On to `COc1cccc(CCCn2cnnc2[S+](C)[O-])c1` (centres undefined), for which the cytotoxicity at 10 µM is -12.7%.

Consider `COc1ccsc1C(=O)Nc1cc(Cl)c(=O)n(C)c1`, for which the cytotoxicity at 10 µM turned out to be 2.05%.

Turning to `CN(C)c1nccc(N(C)C2CCCCC2)n1`, the cytotoxicity at 10 µM is -6.37%.

On to `Cc1c(NCCOCC(F)(F)F)cccc1C(=O)N1CCCC1`, for which the cytotoxicity at 10 µM is -0.595%.

For the molecule `Cc1[nH]ccc1C(=O)Nc1cccc(CN2CCC(CO)CC2)c1`, the cytotoxicity at 10 µM is -9.37%.

For `C[C@@H]1CN(c2ccc(Cl)cn2)C[C@@]1(O)C1CC1`, the cytotoxicity at 10 µM was -2.81%.

Consider `O=C(NCCC1CCCCO1)c1cc(COc2ccccc2F)[nH]n1` (centres undefined), for which the cytotoxicity at 10 µM came to 6.57%.

On to `O=C(Nc1ccc2occc2c1)N1CCCC(O)(CO)CC1` (centres undefined), for which the cytotoxicity at 10 µM was -0.735%.

`CN(Cc1ncnn1C1Cc2ccccc2C1)C1CCS(=O)(=O)C1` (centres undefined): the cytotoxicity at 10 µM is -2.14%.

As for `Cc1nc(CC(C)C)cc(C(=O)N2C[C@@H](CN(C)C)[C@@H](CO)C2)n1`, the cytotoxicity at 10 µM came out at 0.868%.

Turning to `Cc1nc2c(c(NCC3Cc4ccccc4CN3C)n1)CCNCC2` (centres undefined), the cytotoxicity at 10 µM was -9.08%.

Take `CC(C)c1ccn(C2(C(=O)O)CCN(c3cc(C(N)=O)ccn3)CC2)n1`: the cytotoxicity at 10 µM worked out at 1.71%.

In the case of `CCN(CC)CCn1cnc(-c2ccccc2)c1-c1ncc[nH]1`, the cytotoxicity at 10 µM was determined as 4.03%.

For `CCc1nc(N2CCN(CCOC)CC2)c2cnn(C)c2n1`, the cytotoxicity at 10 µM stood at 0.363%.

Take `COc1cc(C)ccc1S(=O)(=O)N1CC[C@](C)(O)[C@H](C)C1`: the cytotoxicity at 10 µM is 7.52%.

Regarding `Cc1cccc(OC2CN(C(=O)C3CC(=O)N(C(C)(C)C)C3)C2)c1` (centres undefined), the cytotoxicity at 10 µM was 4.4%.

As for `C[C@@H]1CN(c2cccnn2)CC[C@@]1(O)C1CCOCC1`, the cytotoxicity at 10 µM is 2.72%.

`COc1cc(-n2cc(CCO)cn2)ccc1NC(C)=O`: the cytotoxicity at 10 µM came to 9.81%.

With `CCc1cc(NCCCOC2CCN(C)CC2)ncn1`, the cytotoxicity at 10 µM was -8.34%.

Consider `Cn1c(CN2CCCCC2)nnc1C1CCN(c2nccc(N)n2)CC1`, for which the cytotoxicity at 10 µM is -7.98%.

With `Cc1ccccc1CC1(C(=O)O)CCCN(c2ncnc3[nH]ccc23)C1` (centres undefined), the cytotoxicity at 10 µM came out at 3.63%.

With `COc1ccc(Oc2cccc(C#N)n2)cc1CN1CCCC1`, the cytotoxicity at 10 µM is -1.86%.

As for `O=S1(=O)C[C@@H]2[C@H](C1)N(Cc1cc(Cl)cc(Cl)c1)CCN2CC1CC1`, the cytotoxicity at 10 µM came out at 27.6%.

On to `CC1CCCCN1Cc1ccc(-c2ccccc2C(=O)O)cc1` (centres undefined), for which the cytotoxicity at 10 µM stood at 6.74%.

On to `COCCN1CCC(NCc2c(F)cccc2F)C1` (centres undefined), for which the cytotoxicity at 10 µM is -5.95%.

On to `CCc1nc(CN2CCCN(C(=O)c3ccnc(C)n3)CC2)cs1`, for which the cytotoxicity at 10 µM was -13.4%.

`O=C(c1sccc1Br)N(Cc1cccnc1)C1CC1`: the cytotoxicity at 10 µM is -4.07%.

Consider `Cc1cc(NC(=O)NCC(O)COc2ccccc2)n(C)n1` (centres undefined), for which the cytotoxicity at 10 µM is -3.19%.

In the case of `CCc1n[nH]c(C2CN(CCS(C)(=O)=O)CCO2)n1` (centres undefined), the cytotoxicity at 10 µM was -18%.

`c1ncn(CC2CN(CC3CCCCC3)CCO2)n1` (centres undefined): the cytotoxicity at 10 µM was -14.8%.

With `Cn1nc(C(=O)N2CCCC(n3cncn3)C2)ccc1=O` (centres undefined), the cytotoxicity at 10 µM was -17.4%.

Turning to `Cn1ccc(CN2CCC(Oc3ccccc3)CC2)cc1=O`, the cytotoxicity at 10 µM was -3.71%.

With `Cc1noc(C(C)C)c1C(=O)NCc1cc(F)cc(F)c1`, the cytotoxicity at 10 µM was -5.54%.

With `COc1cccc(CCNCc2c(C)nn(C)c2N(C)C)c1`, the cytotoxicity at 10 µM was -1.6%.

In the case of `COc1ccc(-c2cnc(CN3CCn4c(C)nnc4C3)o2)cc1`, the cytotoxicity at 10 µM is -13.5%.

As for `Cc1nnc2n1CCN(CCS(=O)(=O)c1ccccc1)C2`, the cytotoxicity at 10 µM was -9.7%.

Consider `CCc1nnc(CN2CCCC(c3cc(C(F)(F)F)[nH]n3)C2)o1` (centres undefined), for which the cytotoxicity at 10 µM was 6.88%.

For `CSc1ccsc1C(=O)N1CCN(CC(C)(C)O)CC1`, the cytotoxicity at 10 µM is -3.22%.

As for `Cc1cnn(CC2CCCCN2C(=O)c2ccnc(N(C)C)c2)c1` (centres undefined), the cytotoxicity at 10 µM turned out to be 3.3%.

Turning to `CCCNCc1ccc(OCc2ccc3c(c2)OCCO3)cc1`, the cytotoxicity at 10 µM worked out at 3.49%.

Take `CC(C)[C@H](N)c1nnc(SCC(=O)Nc2ccc(Br)cc2)o1`: the cytotoxicity at 10 µM is -5.15%.

On to `O=C(NCc1ccco1)[C@H]1COC[C@H]2CN(Cc3ccoc3)C[C@H]21`, for which the cytotoxicity at 10 µM is -70.4%.

As for `Cc1nc(C)n(CC2CN(Cc3cccnc3)Cc3nccn3C2)n1` (centres undefined), the cytotoxicity at 10 µM is -141%.

With `O=C(C1CCOC1)N1CCC2(CC1)CN(c1ncccn1)CCO2` (centres undefined), the cytotoxicity at 10 µM is -73.2%.

In the case of `Cc1ccccc1N1CC2(CCN(Cc3nccn3C)C2)CC1=O` (centres undefined), the cytotoxicity at 10 µM is -81.3%.

With `CC(C)(C)c1cc(=O)[nH]c(C2(N)CCCCC2)n1`, the cytotoxicity at 10 µM was 16.5%.

For `CNc1nc2cn(C3CC(C)(C)NC(C)(C)C3)c(=O)c-2c[nH]1`, the cytotoxicity at 10 µM stood at 12%.

`Cc1cccc(-n2cc3[nH]c(=O)n(Cc4cccc(F)c4)n3c2=O)c1`: the cytotoxicity at 10 µM was found to be 1.79%.
